Where two headings read alike, the source gives them in different places.
Legend:
Format in all cases: cell-based, human
A549 cells [1] = tested on: A549 cells
In short: (§1)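 Human cells (A549 lung cancer, RPE-1 non-cancerous epithelial) were incubated with test compound for 4 h, the medium was replaced, and the cells were either irradiated or kept dark, then incubated a further 48 h. Viability was read by resazurin. Irradiation was 510 nm for 10 min (non-extended BODIPYs) or 645 nm (extended BODIPYs). IC50 was found dark and irradiated. […]. PPIX was the positive control.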

RPE-1 cells = tested on: RPE-1 cells
In short: as §1

A549 cells [2] = assay: Intracellular total ROS generation, DCFH trap, A549 cells; details: A549, 5 μM, 645 nm for 1 h
In short: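 A549 cells were loaded with the total-ROS trap dichlorodihydrofluorescein (DCFH) and test compound, then irradiated at 645 nm for 1 h at 37 °C. The trap's fluorescence gave intracellular ROS generation. DCFH alone was the control.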

[3] = read-out: IC50 upon 645 nm irradiation, 645 nm for 1 h (9.00 J/cm2)

What does the source list for `C=CC1=C(C)c2cc3[nH]c(cc4nc(cc5[nH]c(cc1n2)c(C)c5CCC(=O)O)C(CCC(=O)O)=C4C)c(C)c3C=C` [PPIX]?
Phototoxicity index (A549 cells [1]; 510 nm for 10 min): 220 ± 30; Phototoxicity index (A549 cells [1]; 645 nm for 1 h): 111 ± 4; IC50 (A549 cells [1]; [3]): 900 ± 30 nM; Phototoxicity index (RPE-1 cells; 510 nm for 10 min): 350 ± 120; Phototoxicity index (RPE-1 cells; 645 nm for 1 h): 360 ± 160; IC50 (RPE-1 cells; read-out: IC50 in the dark, dark, Table 3 (645 nm series)): > 100000 nM; IC50 (RPE-1 cells; read-out: IC50 upon 510 nm irradiation, 510 nm for 10 min (2.44 J/cm2)): 300 ± 100 nM; IC50 (RPE-1 cells; [3]): 300 ± 100 nM; Intracellular ROS generation (A549 cells [2]): elevated above control
